# PubChem BioAssay AID2237 (Johns Hopkins Ion Channel Center, 2010)
# The campaign covered roughly 310,000 compounds. About 1,500 (0.48%) were called active. The sample holds actives, similar compounds and a random draw of the others, so the mix is not that of the screen.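 Rule for the calls: active = B-score above 5 SD of library B-scores, and initial fluorescence ratio not above library mean plus 5 SD; inactive = the rest.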
# Target: Short transient receptor potential channel 4 (Mus musculus) (UniProt Q9QUQ5)
# Assay: TRPC4 cation channel opening, calcium rise – Fluo4 calcium, HEK293 TRPC4beta/mu-opioid cells, primary screen (AID 2237);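 for B-score: positive B-score marks a calcium rise read as TRPC4 activation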
# Conditions: Fluo4 calcium fluorescence, at 10 µM; active compounds read high
# Outline: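 Assay system – TRPC4beta and mu-opioid receptor HEK293 stable cells · Measured by – Fluo4 fluorescence, kinetic · Schedule – dye loading 45 min room temperature, 110 s kinetic read · Read-out – B-scored integrated calcium fluorescence ratio · Controls – buffer and maximal DAMGO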
# Short transient receptor potential channel 4 (Mus musculus), sequence (Q9QUQ5 whole entry, looked up): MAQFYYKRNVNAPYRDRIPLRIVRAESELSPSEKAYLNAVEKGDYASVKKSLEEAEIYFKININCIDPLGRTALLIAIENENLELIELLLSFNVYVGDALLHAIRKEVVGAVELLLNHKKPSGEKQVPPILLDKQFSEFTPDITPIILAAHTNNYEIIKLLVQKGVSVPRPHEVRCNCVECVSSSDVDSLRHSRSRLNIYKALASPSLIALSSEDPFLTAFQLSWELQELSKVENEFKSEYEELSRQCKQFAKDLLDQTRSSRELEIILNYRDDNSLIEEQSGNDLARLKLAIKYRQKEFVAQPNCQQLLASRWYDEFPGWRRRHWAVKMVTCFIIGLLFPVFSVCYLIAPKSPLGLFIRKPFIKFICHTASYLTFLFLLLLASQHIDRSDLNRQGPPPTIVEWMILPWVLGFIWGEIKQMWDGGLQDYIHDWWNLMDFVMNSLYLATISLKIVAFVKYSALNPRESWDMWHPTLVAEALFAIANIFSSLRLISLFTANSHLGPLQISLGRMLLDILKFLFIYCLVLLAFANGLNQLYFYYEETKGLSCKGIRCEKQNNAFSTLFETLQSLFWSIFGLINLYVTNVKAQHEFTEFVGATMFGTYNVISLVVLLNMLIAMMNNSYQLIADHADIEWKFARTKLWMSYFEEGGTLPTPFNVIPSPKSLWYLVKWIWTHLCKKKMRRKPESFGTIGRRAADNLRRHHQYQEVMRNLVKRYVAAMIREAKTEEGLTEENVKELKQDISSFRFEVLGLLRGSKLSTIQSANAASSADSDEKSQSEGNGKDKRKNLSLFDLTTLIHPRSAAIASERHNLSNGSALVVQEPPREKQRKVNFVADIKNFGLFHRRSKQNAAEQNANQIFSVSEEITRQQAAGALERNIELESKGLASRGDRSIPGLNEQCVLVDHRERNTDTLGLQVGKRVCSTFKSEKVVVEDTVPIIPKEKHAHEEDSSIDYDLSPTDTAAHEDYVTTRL
row,Compound,B-score
1,COc1cc(OC)cc(C(=O)N[C@H](C(=O)OCC(=O)NC(C)c2ccccc2)C(C)C)c1 (stereo partly specified),64 (active)
2,CC1=C/C(=N\OS(=O)(=O)c2ccccc2)C=CC1=O,inactive
3,Cc1cc(C(=O)Nc2ccccc2N2CCOCC2)c2ccccc2n1,inactive
4,O=S1(=O)CC/C(=N\Nc2ccc(F)cc2)c2ccsc21,inactive
5,CC(=O)OC(C)C[N+](C)(C)C (stereo unspecified),57 (active)
6,CCC1CCCCN1CCCNC(=O)c1cc2c(Cl)nc3ccccc3c2s1 (stereo unspecified),inactive
7,CCOc1ccc(S(=O)(=O)NCCC(=O)NCC(C)(C)N2CCOCC2)cc1,inactive
8,CN(C)CCN(C(=O)CN1C(=O)c2ccccc2C1=O)c1nc2cc3c(cc2s1)OCCO3,inactive
9,COc1ccccc1N(CC(=O)N1CCCCC1)S(=O)(=O)c1ccccc1,56 (active)
10,CCN(CC)c1ccc(NC(=O)CCc2nnc3ccc(N4CCCCC4)nn23)c(C)c1,inactive
11,O=C(Nc1ccc2ccccc2c1)/C(=C/c1cccc(Br)c1)NC(=O)c1ccco1,inactive
12,CS(=O)(=O)N(CC(=O)Nc1ccc(Cl)c(Cl)c1)C1CCCCC1,inactive
13,Cc1ccc(CNC(=O)c2c(-c3ccccc3)noc2C)cc1,inactive
14,CCCN(CCC)CCCNC(=O)CNC(=O)c1nn(-c2ccc(OC)cc2)c(=O)c2ccccc12,93 (active)
15,COn1c(-c2ccc(Cl)cc2Cl)nc2ncccc21,inactive
16,COc1ccc(Cl)cc1S(=O)(=O)N1CCC(O)(c2ccc(Cl)cc2)CC1,inactive
17,O=C1CCN(C(=O)Nc2ccccc2)N1,inactive
18,O=C(NC1CCN(S(=O)(=O)c2ccc(F)cc2)CC1)c1ccccc1,inactive
19,O=C(NCCN1C(=O)S/C(=C\c2cccnc2)C1=O)c1ccc(S(=O)(=O)N2CCCC2)cc1,inactive
20,CC(C)Oc1c(Br)cc(Br)cc1/C=N/NC(N)=S,inactive
21,Cc1ccc(S(=O)(=O)N(Cc2cc3ccccc3[nH]c2=O)CC2CCCO2)cc1 (stereo unspecified),inactive
22,CCCc1ccc(OCC(O)CN2CCN(CCO)CC2)cc1 (stereo unspecified),inactive
23,O=C(NCCc1ccccn1)c1cccnc1Oc1ccc(Cl)cc1,inactive
24,Cc1ccc(C(=O)NC23CC4CC(CC(C4)C2)C3)c(Cl)c1,inactive

row,Compound,B-score
1,O=C(CNC(=O)COc1ccccc1)NCCc1ccccn1,inactive
2,Cc1ccc(-n2[nH]c(C)c(/C=N/N3C(=O)c4cccc5cccc(c45)C3=O)c2=O)cc1,131 (active)
3,Cc1ccc(C(=O)CCC(=O)N(C)CC(=O)Nc2c(Cl)cccc2Cl)cc1,inactive
4,CCCn1c(C2CCCN2c2nc(-c3ccc(OC)cc3)cs2)nc2ccccc21 (stereo unspecified),70 (active)
5,COc1ccc(CCN2C(=O)C3CC=C(C)CC3C2=O)cc1OC (stereo unspecified),inactive
6,CCOc1ccccc1CNS(=O)(=O)c1cc(-c2cc(C)no2)ccc1C,inactive
7,CCc1cccc(C)c1NS(=O)(=O)c1cc(Br)cnc1N,inactive
8,Cc1[nH]c2ccccc2c1-c1ccc(Cl)nn1,inactive
9,CC(C)N1CCC(NC(=O)Nc2ccccc2)CC1,inactive
10,O=C(COc1cc(Cl)c(Cl)cc1Cl)NCCc1ccccn1,85 (active)
11,Cc1cc(-c2ccc(C)c(S(=O)(=O)NCCCN(Cc3ccccc3)C(C)C)c2)on1,127 (active)
12,O=C(NNC(=O)C(O)c1ccccc1)NC1CCCCC1 (stereo unspecified),inactive
13,COc1ccc(NC(=O)CN(C)C(=O)c2ccc(COc3ccccc3)o2)cc1,inactive
14,COc1cccc(CC2(CO)CCCN(Cc3nc(-c4cccs4)oc3C)C2)c1 (stereo unspecified),inactive
15,COc1ccc2c(c1)OC(O)(C(F)(F)C(F)F)CC2=O (stereo unspecified),82 (active)
16,CCCCSc1[nH]c(=O)c(C(=O)OCC)cc1C#N,56 (active)
17,O=S(=O)(NCCc1csc(-c2ccccc2)n1)c1cccnc1,102 (active)
18,COc1ccc(N2C(=O)NC(NS(=O)(=O)c3ccc(Cl)cc3)(C(F)(F)F)C2=O)cc1 (stereo unspecified),inactive
19,CC(O)CN(Cc1ccc(Cl)cc1)CC(C)O (stereo unspecified),inactive
20,COC(=O)CC1=NN(c2nc(C)cc(C)n2)C(=O)C1,inactive
21,COc1cccc(NC(=O)CN2CCN(CC(=O)Nc3ccccc3Cl)CC2)c1,inactive
22,CC(NC(=S)Nc1ccccc1)C(c1cccs1)N1CCOCC1 (stereo unspecified),inactive
23,CC(C)Sc1ncnc2c1cnn2-c1ccccc1,inactive
24,O=C(NNC(=S)NCc1ccccc1)c1ccc(OC(F)F)cc1,inactive

row,Compound,B-score
1,CC#CC[N+](C)(C)CCCCCC,inactive
2,CC(C)N(Cc1ccccc1)C(=O)COC(=O)c1cnccn1,inactive
3,Cc1ccc(OCC(=O)NCCCNC(=O)c2ccco2)cc1C,inactive
4,COC(=O)N/N=C/c1c[n+]([O-])c2ccccc2[n+]1[O-],inactive
5,COc1cc(SC#N)ccc1N=Cc1c(C)[nH]n(-c2ccc(C)cc2)c1=O,inactive
6,O=C(NNC(=S)NCc1ccco1)C(c1ccccc1)c1ccccc1,inactive
7,COc1cccc2c1CCC(NC(C)=O)C2=O (stereo unspecified),inactive
8,CC1(C)CC(N2CCN(C(c3ccccc3)c3ccccc3)CC2)=CC(=[N+]2CCCCC2)C1,inactive
9,O=C1CCCc2c1nc(-c1cccc(Cl)c1)n2O,inactive
10,CC1CC(C)CN(CCCNC(=O)c2csc3c2CCCCC3)C1 (stereo unspecified),97 (active)
11,CCOc1ccc(OCc2ccc(C(=O)N(C)c3ccccc3)o2)cc1,inactive
12,COc1ccc(N2CCN(C(=O)c3cccs3)CC2)cc1,inactive
13,c1ccc(-c2ccccc2OCCN2CCCCC2)cc1,inactive
14,CCCn1c(CCNc2nc(-c3ccc(OC)cc3)cs2)nc2ccccc21,inactive
15,Cc1cc(C)c2nc(N3CCC(C(=O)NCCN4CCOCC4)CC3)sc2c1,inactive
16,CCOc1c2ccc(C(=O)NC3CCCc4ccccc43)cc2nn1CC (stereo unspecified),inactive
17,CC12CCC(C(=O)N(NC(=O)c3ccccc3O)C1=O)C2(C)C (stereo unspecified),inactive
18,CC(C)N(Cc1nnc(-c2ccc(Cl)cc2)o1)C(=O)C1=COCCO1,inactive
19,COc1ccc(CN2CCCC(C(=O)c3ccc(Cl)cc3)C2)cc1Cn1cncn1 (stereo unspecified),48 (active)
20,COc1ccc(N(CC(=O)Nc2ccc(C)cc2C)S(=O)(=O)c2ccccc2[N+](=O)[O-])c(OC)c1,inactive
21,C/C(=N/OC(=O)c1ccc(Br)cc1)c1ccc(C)cc1,inactive
22,CCOc1ccc(CN2CCNC(=O)C2CC(=O)NCCCC2CCCC2)cc1 (stereo unspecified),inactive
23,CC(=O)c1nc2ccccc2n1Cc1ccccc1,inactive
